Key:
MCF7 = experiment: Antiproliferative activity against human MCF7 cells assessed as cell viability after 24 hrs; type: functional, cell-based; settings: MCF7, 24 h
How it was run: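 MCF-7 cells (ATCC) kept in DMEM with 10% FBS, 1.0 mM pyruvate, 2 mM L-glutamine and penicillin at 37 °C, 5% CO2. Cells grown to 60–70% confluence, then given fresh medium and compound (DMSO stock diluted in medium) at 0–200 μM for 24 h with serum. Surviving cells counted manually. IC50 from a non-linear fit of % living cells vs log concentration. Triplicate, mean ± SD.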

MDA-MB-231 = experiment: Antiproliferative activity against human MDA-MB-231 cells assessed as cell viability after 24 hrs; type: functional, cell-based; settings: MDA-MB-231, 24 h
B2 bradykinin receptor = molecular target: T1, B2 bradykinin receptor (Homo sapiens, UniProt P30411); experiment: Agonist activity at bradykinin B2 receptor (unknown origin)
T1 sequence (P30411 whole entry): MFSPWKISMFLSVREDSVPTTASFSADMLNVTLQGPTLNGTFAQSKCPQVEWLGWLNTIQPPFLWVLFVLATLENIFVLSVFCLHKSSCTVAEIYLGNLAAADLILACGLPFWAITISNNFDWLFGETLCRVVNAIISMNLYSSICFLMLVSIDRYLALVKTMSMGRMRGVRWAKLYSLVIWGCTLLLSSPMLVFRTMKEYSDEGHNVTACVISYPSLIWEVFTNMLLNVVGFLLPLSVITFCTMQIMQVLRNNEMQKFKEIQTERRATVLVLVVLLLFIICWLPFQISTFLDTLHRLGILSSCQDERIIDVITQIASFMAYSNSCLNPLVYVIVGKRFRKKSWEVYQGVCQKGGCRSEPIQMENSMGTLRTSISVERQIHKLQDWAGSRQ

| SMILES | IC50 (MCF7) | IC50 (MDA-MB-231) | IC50 (B2 bradykinin receptor) |
| --- | --- | --- | --- |
| Cc1cc(OCc2ccccn2)c2cccc(OCc3cccc(Oc4ccccc4)c3)c2n1 | 407000 nM | 6.97 µM | – |
| CNC(=O)c1ccc(/C=C/C(=O)NCC(=O)N(C)c2ccc(Cl)c(COc3cccc4c(OCc5ccccn5)cc(C)nc34)c2Cl)cc1 | 2140 nM | 0.08 µM | – |
| COc1cccc2c1C(=O)c1c(O)c3c(c(O)c1C2=O)C[C@@](O)(C(=O)CO)C[C@@H]3O[C@H]1C[C@H](N)[C@H](O)[C@H](C)O1 [DOXORUBICIN] | – | 0.1 µM | – |
| CC(C)C[C@H](NC(=O)[C@H](Cc1ccccc1)NC(=O)c1cnccn1)B(O)O [BORTEZOMIB] | – | 0.003 µM | – |
| CC1=C(/C=C/C(C)=C/C=C/C(C)=C/C(=O)O)C(C)(C)CCC1 [TRETINOIN] | 6140 nM | 16 µM | – |
| O=c1[nH]cc(F)c(=O)[nH]1 [FLUOROURACIL] | – | 66.6 µM | – |
| CS(=O)(=O)CCNCc1ccc(-c2ccc3ncnc(Nc4ccc(OCc5cccc(F)c5)c(Cl)c4)c3c2)o1 [LAPATINIB] | – | 10.6 µM | – |
| CO[C@H]1C[C@@H]2CC[C@@H](C)[C@@](O)(O2)C(=O)C(=O)N2CCCC[C@H]2C(=O)O[C@H]([C@H](C)C[C@@H]2CC[C@@H](O)[C@H](OC)C2)CC(=O)[C@H](C)/C=C(\C)[C@@H](O)[C@@H](OC)C(=O)[C@H](C)C[C@H](C)/C=C/C=C/C=C/1C [SIROLIMUS] | – | 0.9 µM | – |
| O=C(c1cc(Cc2n[nH]c(=O)c3ccccc23)ccc1F)N1CCN(C(=O)C2CC2)CC1 [OLAPARIB] | – | 62.5 µM | – |
| Cc1nc(NC(=O)N2CCC[C@H]2C(N)=O)sc1-c1ccnc(C(C)(C)C(F)(F)F)c1 [ALPELISIB] | – | 62.9 µM | – |
| CNC(=O)c1ccc(/C=C/C(=O)NCc2cn(-c3ccc(Cl)c(CNc4cccc5c(OCc6ccccn6)cc(C)nc45)c3Cl)nn2)cc1 | 730 nM | 0.43 µM | – |
| COc1cc(/C=C/C(=O)O)ccc1O [FERULATE] | 360 nM | 15 µM | – |
| CNC(=O)c1ccc(/C=C/C(=O)O)cc1 | 2120 nM | 86 µM | – |
| COc1cc(/C=C/C(=O)NCC(=O)N(C)c2ccc(Cl)c(COc3cccc4c(OCc5ccccn5)cc(C)nc34)c2Cl)ccc1O | 330 nM | 5.9 µM | – |
| COc1cccc2c1C(=O)c1c(O)c3c(c(O)c1C2=O)C[C@@](O)(C(=O)CO)C[C@@H]3O[C@H]1C[C@H](N)[C@@H](O)[C@H](C)O1 [EPIRUBICIN] | – | 0.15 µM | – |
| C[C@]12CC[C@@H]3c4ccc(O)cc4C[C@@H](CCCCCCCCC[S+]([O-])CCCC(F)(F)C(F)(F)F)[C@H]3[C@@H]1CC[C@@H]2O (stereo partly specified) [FULVESTRANT] | – | 196 µM | – |
| O=C1c2ccccc2C(=O)N1Cc1cn(-c2ccc(Cl)c(CO)c2Cl)nn1 | 70 nM | 520 µM | – |
| CC(=O)O[C@H]1C(=O)[C@@]2(C)[C@H]([C@H](OC(=O)c3ccccc3)[C@]3(O)C[C@H](OC(=O)[C@H](O)[C@@H](NC(=O)c4ccccc4)c4ccccc4)C(C)=C1C3(C)C)[C@]1(OC(C)=O)CO[C@@H]1C[C@@H]2O [PACLITAXEL] | – | 0.9 µM | – |

| SMILES | IC50 (MCF7) | IC50 (MDA-MB-231) | IC50 (B2 bradykinin receptor) |
| --- | --- | --- | --- |
| Nc1ccn([C@@H]2O[C@H](CO)[C@@H](O)C2(F)F)c(=O)n1 [GEMCITABINE] | – | 2.1 µM | – |
| CC(=O)Nc1ccc(/C=C/C(=O)NCC(=O)N(C)c2ccc(Cl)c(COc3cccc4ccc(C)nc34)c2Cl)cn1 [FR-173657] | – | 20 µM | – |
| CC(=O)c1c(C)c2cnc(Nc3ccc(N4CCNCC4)cn3)nc2n(C2CCCC2)c1=O [PALBOCICLIB] | – | 14.6 µM | – |
| CC[C@]1(O)C[C@@H]2CN(CCc3c([nH]c4ccccc34)[C@@](C(=O)OC)(c3cc4c(cc3OC)N(C)[C@H]3[C@@](O)(C(=O)OC)[C@H](OC(C)=O)[C@]5(CC)C=CCN6CC[C@]43[C@@H]65)C2)C1 [VINBLASTINE] | – | 0.024 µM | – |
| CC1=C(/C=C/C(C)=C/C=C/C(C)=C/C(=O)NCC(=O)N(C)c2ccc(Cl)c(COc3cccc4c(OCc5ccccn5)cc(C)nc34)c2Cl)C(C)(C)CCC1 | 65000 nM | 193 µM | – |
| CC(=O)O[C@@]12CO[C@@H]1C[C@H](O)[C@@]1(C)C(=O)[C@H](O)C3=C(C)[C@@H](OC(=O)[C@H](O)[C@@H](NC(=O)OC(C)(C)C)c4ccccc4)C[C@@](O)([C@@H](OC(=O)c4ccccc4)[C@H]21)C3(C)C [DOCETAXEL ANHYDROUS] | – | 0.01 µM | – |
| CNC(=O)c1ccc(/C=C/C(=O)NCc2cn(-c3ccc(Cl)c(COc4cccc5c(OCc6ccccn6)cc(C)nc45)c3Cl)nn2)cc1 | 91000 nM | 200 µM | – |
| CNC(=O)c1ccc(/C=C/C(=O)NCC(=O)N(C)c2ccc(Cl)c(CO)c2Cl)cc1 | 930 nM | 650 µM | – |
| CN(C(=O)CN1C(=O)c2ccccc2C1=O)c1ccc(Cl)c(CO)c1Cl | 53000 nM | 0.78 µM | – |
| CNC(=O)c1ccc(/C=C/C(=O)NCC(=O)N(C)c2ccc(Cl)c(CNc3cccc4c(OCc5ccccn5)cc(C)nc34)c2Cl)cc1 | 1210 nM | 5.94e-05 µM | – |
| CC/C(=C(\c1ccccc1)c1ccc(OCCN(C)C)cc1)c1ccccc1 [TAMOXIFEN] | – | 69.7 µM | – |
| Cc1cc(OCc2ccccn2)c2cccc(O)c2n1 | 160 nM | 450 µM | – |
| CN(C)C(=O)c1cc2cnc(Nc3ccc(N4CCNCC4)cn3)nc2n1C1CCCC1 [RIBOCICLIB] | – | 27.3 µM | – |
| O=P1(N(CCCl)CCCl)NCCCO1 (stereo unspecified) [CYCLOPHOSPHAMIDE ANHYDROUS] | – | 196 µM | – |
| CC1=C(/C=C/C(C)=C/C=C/C(C)=C/C(=O)NCC(=O)N(C)c2ccc(Cl)c(CNc3cccc4c(OCc5ccccn5)cc(C)nc34)c2Cl)C(C)(C)CCC1 | 64000 nM | 0.005 µM | – |
| Cc1cc(OCc2ccccn2)c2cccc(N)c2n1 | 860 nM | 22 µM | – |
| COc1nc2c(OCc3c(Cl)ccc(N(C)C(=O)CNC(=O)/C=C/c4ccc(NC(C)=O)nc4)c3Cl)cccc2n1Cc1ccccn1 | – | – | 0.68 nM |

Source: ChEMBL document CHEMBL4732084, “Potent antiproliferative activity of bradykinin B2 receptor selective agonist FR-190997 and analogue structures thereof: A paradox resolved?” (Eur J Med Chem, 2021)
